ChEMBL document CHEMBL4229368, “N,N'-disubstituted cinnamamide derivatives potentiate ciprofloxacin activity against overexpressing NorA efflux pump Staphylococcus aureus 1199B strains” (Eur J Med Chem, 2018)

What was measured:
Staphylococcus aureus [1] = assay: Growth inhibition of Staphylococcus aureus SA1199B over-expressing NorA at 15.6 ug/ml after 18 to 24 hrs by broth microdilution method; type: organism-based
[2] = Cytotoxicity against human MRC5 cells assessed as reduction in cell viability after 72 hrs by MTT assay; type: cell-based
Summary of the method: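 MRC5 human lung fibroblasts plated in triplicate at 6000 cells/well in MEM with 10% FBS and incubated overnight at 37 °C, 5% CO2. Compound or DMSO vehicle applied for 72 h, then MTT 1 mg/mL added for 3 h at 37 °C. Formazan dissolved in 0.01 M HCl in isopropanol for 15 min. A570 read minus A690; GI50 as mean SD of ≥3 independent experiments.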

[3] = target: T1, Quinolone resistance protein NorA (Staphylococcus aureus) (UniProt P0A0J7); assay: Inhibition of NorA in Staphylococcus aureus SA1199B assessed as potentiation of ciprofloxacin-induced antibacterial activity by measuring fold reduction in ciprofloxacin MIC at 37.1 uM after 18 to 24 hrs by broth microdilution method
T1 sequence (whole entry): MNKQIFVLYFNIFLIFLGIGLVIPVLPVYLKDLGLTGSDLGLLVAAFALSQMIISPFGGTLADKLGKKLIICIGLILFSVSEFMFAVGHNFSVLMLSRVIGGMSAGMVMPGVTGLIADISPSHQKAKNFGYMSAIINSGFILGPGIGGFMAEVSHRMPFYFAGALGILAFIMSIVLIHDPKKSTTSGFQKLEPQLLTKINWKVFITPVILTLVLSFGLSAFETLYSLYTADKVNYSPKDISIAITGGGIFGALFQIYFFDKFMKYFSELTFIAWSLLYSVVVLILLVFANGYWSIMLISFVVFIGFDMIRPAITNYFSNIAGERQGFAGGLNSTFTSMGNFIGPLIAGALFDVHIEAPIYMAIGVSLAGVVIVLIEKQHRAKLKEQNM
Summary of the method: (§1)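 Ciprofloxacin MIC by CLSI/CASFM broth microdilution in Mueller-Hinton II, two-fold serial dilutions, inoculum 5.10⁵ CFU/mL, 37 °C for 18-24 h. MIC is the lowest concentration with no visible growth. Test agent co-administered at a fixed final concentration without antibacterial activity (10 or 30 µg/mL, or 1/4 MIC where intrinsically active). Result is fold reduction of ciprofloxacin MIC. At least three independent experiments.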

Staphylococcus aureus [4] = assay: Growth inhibition of wild type Staphylococcus aureus SA1199 after 18 to 24 hrs by broth microdilution method; type: organism-based
Staphylococcus aureus [5] = assay: Growth inhibition of wild type Staphylococcus aureus SA1199 assessed as non-toxic concentration after 18 to 24 hrs by broth microdilution method; type: organism-based; settings: pooled result: one value given for 2 cell lines, strains, targets or settings, read-out: Activity
Staphylococcus aureus [6] = assay: Potentiation of ciprofloxacin-induced antibacterial activity against wild type Staphylococcus aureus SA1199 assessed as fold reduction in ciprofloxacin MIC at 37.1 uM after 18 to 24 hrs by broth microdilution method; type: functional; summary of the method: as §1
Staphylococcus aureus [7] = assay: Bactericidal activity against wild type Staphylococcus aureus SA1199 at 10 ug/ml after 18 to 24 hrs by broth microdilution method; type: ADME, organism-based
[8] = target: T1, Quinolone resistance protein NorA (Staphylococcus aureus); assay: Inhibition of NorA in Staphylococcus aureus SA1199B assessed as potentiation of ciprofloxacin-induced antibacterial activity by measuring fold reduction in ciprofloxacin MIC at 25.3 uM after 18 to 24 hrs by broth microdilution method; summary of the method: as §1
Staphylococcus aureus [9] = assay: Potentiation of ciprofloxacin-induced antibacterial activity against wild type Staphylococcus aureus SA1199 assessed as fold reduction in ciprofloxacin MIC at 25.3 uM after 18 to 24 hrs by broth microdilution method; type: functional; summary of the method: as §1
[10] = target: T1, Quinolone resistance protein NorA (Staphylococcus aureus); assay: Inhibition of NorA in Staphylococcus aureus SA1199B assessed as potentiation of ciprofloxacin-induced antibacterial activity by measuring fold reduction in ciprofloxacin MIC at 19.1 uM after 18 to 24 hrs by broth microdilution method; summary of the method: as §1
Staphylococcus aureus [11] = assay: Potentiation of ciprofloxacin-induced antibacterial activity against wild type Staphylococcus aureus SA1199 assessed as fold reduction in ciprofloxacin MIC at 19.1 uM after 18 to 24 hrs by broth microdilution method; type: functional; summary of the method: as §1
[12] = target: T1, Quinolone resistance protein NorA (Staphylococcus aureus); assay: Potency index, ratio of compound effect to reserpine effect for inhibition of NorA in Staphylococcus aureus SA1199B assessed as potentiation of ciprofloxacin-induced antibacterial activity by measuring fold reduction in ciprofloxacin MIC
Staphylococcus aureus [13] = assay: Potentiation of ciprofloxacin-induced antibacterial activity against wild type Staphylococcus aureus SA1199 assessed as fold reduction in ciprofloxacin MIC at 22.9 uM after 18 to 24 hrs by broth microdilution method; type: functional; summary of the method: as §1
[14] = target: T1, Quinolone resistance protein NorA (Staphylococcus aureus); assay: Inhibition of NorA in Staphylococcus aureus SA1199B assessed as potentiation of ciprofloxacin-induced antibacterial activity by measuring fold reduction in ciprofloxacin MIC at 22.9 uM after 18 to 24 hrs by broth microdilution method; summary of the method: as §1
Staphylococcus aureus [15] = assay: Potentiation of ciprofloxacin-induced antibacterial activity against wild type Staphylococcus aureus SA1199 assessed as fold reduction in ciprofloxacin MIC at 21 uM after 18 to 24 hrs by broth microdilution method; type: functional; summary of the method: as §1
[16] = target: T1, Quinolone resistance protein NorA (Staphylococcus aureus); assay: Inhibition of NorA in Staphylococcus aureus SA1199B assessed as potentiation of ciprofloxacin-induced antibacterial activity by measuring fold reduction in ciprofloxacin MIC at 21 uM after 18 to 24 hrs by broth microdilution method; summary of the method: as §1
[17] = target: T1, Quinolone resistance protein NorA (Staphylococcus aureus); assay: Inhibition of NorA in Staphylococcus aureus SA1199B assessed as potentiation of ciprofloxacin-induced antibacterial activity by measuring fold reduction in ciprofloxacin MIC at 20.6 uM after 18 to 24 hrs by broth microdilution method; summary of the method: as §1
Staphylococcus aureus [18] = assay: Potentiation of ciprofloxacin-induced antibacterial activity against wild type Staphylococcus aureus SA1199 assessed as fold reduction in ciprofloxacin MIC at 20.6 uM after 18 to 24 hrs by broth microdilution method; type: functional; summary of the method: as §1
[19] = target: T1, Quinolone resistance protein NorA (Staphylococcus aureus); assay: Inhibition of NorA in Staphylococcus aureus SA1199B assessed as potentiation of ciprofloxacin-induced antibacterial activity by measuring fold reduction in ciprofloxacin MIC at 90.9 uM after 18 to 24 hrs by broth microdilution method; summary of the method: as §1
Staphylococcus aureus [20] = assay: Bactericidal activity against wild type Staphylococcus aureus SA1199 at 30 ug/ml after 18 to 24 hrs by broth microdilution method; type: ADME, organism-based; settings: in vitro
Staphylococcus aureus [21] = assay: Potentiation of ciprofloxacin-induced antibacterial activity against wild type Staphylococcus aureus SA1199 assessed as fold reduction in ciprofloxacin MIC at 90.9 uM after 18 to 24 hrs by broth microdilution method; type: functional; summary of the method: as §1
[22] = target: T1, Quinolone resistance protein NorA (Staphylococcus aureus); assay: Inhibition of NorA in Staphylococcus aureus SA1199B assessed as potentiation of ciprofloxacin-induced antibacterial activity by measuring fold reduction in ciprofloxacin MIC at 80.6 uM after 18 to 24 hrs by broth microdilution method; summary of the method: as §1
Staphylococcus aureus [23] = assay: Potentiation of ciprofloxacin-induced antibacterial activity against wild type Staphylococcus aureus SA1199 assessed as fold reduction in ciprofloxacin MIC at 80.6 uM after 18 to 24 hrs by broth microdilution method; type: functional; summary of the method: as §1
Staphylococcus aureus [24] = assay: Potentiation of ciprofloxacin-induced antibacterial activity against wild type Staphylococcus aureus SA1199 assessed as fold reduction in ciprofloxacin MIC at 81.3 uM after 18 to 24 hrs by broth microdilution method; type: functional; summary of the method: as §1
[25] = target: T1, Quinolone resistance protein NorA (Staphylococcus aureus); assay: Inhibition of NorA in Staphylococcus aureus SA1199B assessed as potentiation of ciprofloxacin-induced antibacterial activity by measuring fold reduction in ciprofloxacin MIC at 81.3 uM after 18 to 24 hrs by broth microdilution method; summary of the method: as §1
Staphylococcus aureus [26] = assay: Potentiation of ciprofloxacin-induced antibacterial activity against wild type Staphylococcus aureus SA1199 assessed as fold reduction in ciprofloxacin MIC at 32.9 uM after 18 to 24 hrs by broth microdilution method; type: functional
Staphylococcus aureus [27] = assay: Potentiation of ciprofloxacin-induced antibacterial activity against wild type Staphylococcus aureus SA1199 assessed as fold reduction in ciprofloxacin MIC at 73 uM after 18 to 24 hrs by broth microdilution method; type: functional; summary of the method: as §1
[28] = target: T1, Quinolone resistance protein NorA (Staphylococcus aureus); assay: Inhibition of NorA in Staphylococcus aureus SA1199B assessed as potentiation of ciprofloxacin-induced antibacterial activity by measuring fold reduction in ciprofloxacin MIC at 73 uM after 18 to 24 hrs by broth microdilution method; summary of the method: as §1
[29] = target: T1, Quinolone resistance protein NorA (Staphylococcus aureus); assay: Inhibition of NorA in Staphylococcus aureus SA1199B assessed as potentiation of ciprofloxacin-induced antibacterial activity by measuring fold reduction in ciprofloxacin MIC at 23 uM after 18 to 24 hrs by broth microdilution method; summary of the method: as §1
Staphylococcus aureus [30] = assay: Potentiation of ciprofloxacin-induced antibacterial activity against wild type Staphylococcus aureus SA1199 assessed as fold reduction in ciprofloxacin MIC at 23 uM after 18 to 24 hrs by broth microdilution method; type: functional; summary of the method: as §1
Staphylococcus aureus [31] = assay: Growth inhibition of Staphylococcus aureus SA1199B over-expressing NorA at 3.9 ug/ml after 18 to 24 hrs by broth microdilution method; type: organism-based
Staphylococcus aureus [32] = assay: Growth inhibition of wild type Staphylococcus aureus SA1199 at 3.9 ug/ml after 18 to 24 hrs by broth microdilution method; type: organism-based
Staphylococcus aureus [33] = assay: Potentiation of ciprofloxacin-induced antibacterial activity against wild type Staphylococcus aureus SA1199 assessed as fold reduction in ciprofloxacin MIC at 8.5 uM after 18 to 24 hrs by broth microdilution method; type: functional; summary of the method: as §1
[34] = target: T1, Quinolone resistance protein NorA (Staphylococcus aureus); assay: Inhibition of NorA in Staphylococcus aureus SA1199B assessed as potentiation of ciprofloxacin-induced antibacterial activity by measuring fold reduction in ciprofloxacin MIC at 8.5 uM after 18 to 24 hrs by broth microdilution method; summary of the method: as §1

Structure (SMILES)	GI50 at 72 h [2] [µM]	MNTC (Staphylococcus aureus [5]) [µM]	Activity (Staphylococcus aureus [7])	Activity (Staphylococcus aureus [20])	further results
Cl.N[C@@H](Cc1ccccc1)CN(CCc1ccccc1)C(=O)/C=C/c1ccccc1	6.5	37.1			growth inhibition (GI) (Staphylococcus aureus [1]): Toxic; fold change (FC) [3]: 2; MIC (Staphylococcus aureus [4]): 62.5 µg/mL; fold change (FC) (Staphylococcus aureus [6]): 2 - 4
CC(C)(C)OC(=O)NCCN(CCc1ccccc1)C(=O)/C=C/c1ccccc1	54.7	25.3	Non-Toxic		fold change (FC) [8]: 2; fold change (FC) (Staphylococcus aureus [9]): 1
CC(C)(C)OC(=O)N[C@@H](Cc1ccccc1)CN(CCc1c[nH]c2ccccc12)C(=O)/C=C/c1ccccc1	70	19.1	Non-Toxic		fold change (FC) [10]: 4 to 8; fold change (FC) (Staphylococcus aureus [11]): 1 - 2; Ratio [12]: 2
CC(C)[C@@H](CN(CCc1ccccc1)C(=O)/C=C/c1ccccc1)NC(=O)OC(C)(C)C	40.7	22.9	Non-Toxic		fold change (FC) (Staphylococcus aureus [13]): 1 - 2; fold change (FC) [14]: 2
CC(C)[C@@H](CN(CCc1c[nH]c2ccccc12)C(=O)/C=C/c1ccccc1)NC(=O)OC(C)(C)C	43.7	21	Non-Toxic		fold change (FC) (Staphylococcus aureus [15]): 1 - 2; fold change (FC) [16]: 4
CC(C)(C)OC(=O)N[C@@H](Cc1ccccc1)CN(CCc1ccccc1)C(=O)/C=C/c1ccccc1	17.3	20.6	Non-Toxic		fold change (FC) [17]: 1 to 2; fold change (FC) (Staphylococcus aureus [18]): 1
Cl.NCCN(CCc1ccccc1)C(=O)/C=C/c1ccccc1	73.3	90.9		Non-Toxic	fold change (FC) [19]: 1; fold change (FC) (Staphylococcus aureus [21]): 1 - 2
CC(C)[C@H](N)CN(CCc1ccccc1)C(=O)/C=C/c1ccccc1.Cl	52.4	80.6		Non-Toxic	fold change (FC) [22]: 2; fold change (FC) (Staphylococcus aureus [23]): 1 - 2
Cl.NCCN(CCc1c[nH]c2ccccc12)C(=O)/C=C/c1ccccc1	20.7	81.3		Non-Toxic	fold change (FC) (Staphylococcus aureus [24]): 2; fold change (FC) [25]: 2
COC(=O)[C@H]1[C@H]2C[C@@H]3c4[nH]c5cc(OC)ccc5c4CCN3C[C@H]2C[C@@H](OC(=O)c2cc(OC)c(OC)c(OC)c2)[C@@H]1OC [RESERPINE]	14.7	32.9			fold change (FC) (Staphylococcus aureus [26]): 2
CC(C)[C@H](N)CN(CCc1c[nH]c2ccccc12)C(=O)/C=C/c1ccccc1.Cl	25.3	73		Non-Toxic	fold change (FC) (Staphylococcus aureus [27]): 2 - 4; fold change (FC) [28]: 4
CC(C)(C)OC(=O)NCCN(CCc1c[nH]c2ccccc12)C(=O)/C=C/c1ccccc1	35.3	23	Non-Toxic		fold change (FC) [29]: 4; fold change (FC) (Staphylococcus aureus [30]): 2
Cl.N[C@@H](Cc1ccccc1)CN(CCc1c[nH]c2ccccc12)C(=O)/C=C/c1ccccc1	6.33	8.5			growth inhibition (GI) (Staphylococcus aureus [31]): Toxic; growth inhibition (GI) (Staphylococcus aureus [32]): Toxic; MIC (Staphylococcus aureus [4]): 15.7 µg/mL; fold change (FC) (Staphylococcus aureus [33]): 2; fold change (FC) [34]: 2
